PubChem BioAssay
The source made the active and inactive calls.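 How the source made its calls, unless noted: active means a full or partial loss of lipid-probe fluorescence in the fish gall bladder, intestine or both, judged by eye; inactive means no fluorescence loss, or compound toxic to the fish.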

Key:
[1] = inhibitors of TNFa-induced NFkB p65 translocation, primary screen, imaging, HUVEC, MLSMR starter and 10KST1 sets (AID 438;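 active means inhibition above 20% together with a positive visual image hit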;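 further: compound added about 3h40 before a 20 min TNFalpha stimulation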;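 on inhibition: signal is the nuclear over cytoplasmic p65 intensity ratio per well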); conditions: HUVEC TNFa-induced p65 nuclear translocation; cell count: measured here: nuclei count (cytotoxicity indicator), at 2.08 µM; inhibition: at 2 µM, stronger effect = higher value, 0% TNFa-plus-vehicle, 100% no-TNFa wells
[2] = inhibitors of E-selectin induction by TNFa, primary screen, imaging, HUVEC, immunofluorescence, MLSMR starter and 10KST1 sets (AID 487;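 active means visually confirmed hit in the image check and inhibition above 20%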;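 on inhibition: signal is fraction of cell area covered by stained E-selectin grains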;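 on nuclei count: 100% = median nuclei count of all wells on the same plate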); conditions: HUVEC TNFalpha-induced E-selectin immunofluorescence imaging, at 2 µM; inhibition: stronger effect = higher value; nuclei count: measured here: cell number, toxicity
[3] = DUSP6 inhibitors restoring Erk phosphorylation by chemical complementation, primary imaging in DUSP6-transfected HeLa (AID 609;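 active means compounds giving at least 50% inhibition in the cell-based MKP-3 phosphatase rescue imaging test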;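 on inhibition: phospho-Erk level distribution per well compared with pooled transfected vehicle control wells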); conditions: HeLa MKP-3 transfected, phospho-Erk imaging KS statistic, at 10 µM, cells stimulated with TPA for 15 min
[4] = molecular target: Dual specificity protein phosphatase 6 (Homo sapiens) (UniProt Q16828); experiment: as above; conditions: HeLa MKP-3 transfected, phospho-Erk imaging KS statistic; at 10 µM; stronger effect = higher value; cells stimulated with TPA for 15 min
[5] = molecular target: Voltage-gated potassium channel subunit beta-2 (Rattus norvegicus) (UniProt P62483); experiment: KvBeta enzyme negative modulators, primary screen, biochemical, NADPH fluorescence (AID 622;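 active means fluorescence slope higher than the sample average by over 3 SD, cut at about -0.22 in these data, passing the limit was not always enough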;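 further: slope of raw intensity against log time taken from 70 to 1610 s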); conditions: recombinant KvBeta, 4-cyanobenzaldehyde reduction, at 10 µM, stronger effect = higher value
[6] = molecular target: Voltage-gated potassium channel subunit beta-2 (Rattus norvegicus) (UniProt P62483); experiment: KvBeta positive modulators, primary screen, biochemical, NADPH fluorescence (AID 623;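 active means NADPH fluorescence slope more negative than the mean of all samples by about 3 SD, 99.7% confidence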;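 further: fluorescence intensity change per second fitted from 20 to 320 s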); conditions: Recombinant KvBeta, NADPH fluorescence decrease slope, 10 min; at 10 µM; stronger effect = lower value
[7] = molecular target: Alpha-2C adrenergic receptor (Homo sapiens) (UniProt P18825); experiment: modulators of alpha2C/GIRK thallium flux, primary screen, cell-based, HEK293 alpha2C/GIRK1/2 (AID 624;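 active means fluorescence slope after compound addition differing from the mean of all screened samples at 99.7% confidence, in either direction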;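 further: slope of fluorescence ratio to pre-addition baseline per second over 15 to 24 s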); conditions: thallium flux BTC fluorescence, at 10 µM, actives lie on both sides
[8] = inhibitors of larval lipid processing in zebrafish, primary screen, whole organism, PED6 fluorescence, gall bladder and intestine (AID 686); conditions: Zebrafish larvae PED6 lipid processing, fluorescence scoring; screened at 20 µM (by protocol);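 further: larvae 5 to 7 days old with five fish per well; signal comes from phospholipase A2 cleavage of quenched PED6 carried via bile; overnight exposure to compound and PED6 before scoring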
Procedure, shortened: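 Also added: quenched phospholipase substrate PED6, 100 nM final, ingested by larvae; System: zebrafish larvae, 5-7 d; Quantity: 5 larvae per well; Compound: 20 µM single dose; Schedule: overnight compound and PED6 incubation; Read-out: visual per-well fluorescence inhibition score; Measured by: By-eye fluorescence microscopy; Medium: E3.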

[9] = inhibitors of Chlamydomonas gravitaxis, primary screen, whole organism, Chlamydomonas reinhardtii, WT vs cilia-less mutant, absorbance, 96-well (AID 463189;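 active means inhibition at or above 50% relative to wild type and mutant plate controls; inactive means inhibition below 50%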;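 further: 0% = wild type cc124 cells in DMSO and 100% = ciliumless bld1 mutant cells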); conditions: OD600 absorbance, 2 days, at 10 µM, stronger effect = higher value
[10] = measured here: cell density z-score
[11] = measured here: nuclear c-Myc green intensity z-score
[12] = measured here: nuclear pErk red intensity z-score, stronger effect = higher value

Sequence of Voltage-gated potassium channel subunit beta-2 (Rattus norvegicus) (P62483 whole entry, looked up): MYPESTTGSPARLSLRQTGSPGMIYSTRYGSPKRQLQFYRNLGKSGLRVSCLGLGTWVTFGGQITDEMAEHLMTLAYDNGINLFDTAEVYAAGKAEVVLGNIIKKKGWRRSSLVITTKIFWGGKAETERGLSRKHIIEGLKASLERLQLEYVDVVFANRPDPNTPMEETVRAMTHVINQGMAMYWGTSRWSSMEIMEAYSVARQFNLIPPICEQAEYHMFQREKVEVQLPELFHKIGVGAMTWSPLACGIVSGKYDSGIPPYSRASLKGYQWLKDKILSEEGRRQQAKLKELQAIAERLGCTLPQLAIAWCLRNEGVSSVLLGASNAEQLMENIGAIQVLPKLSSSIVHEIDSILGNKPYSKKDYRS
Sequence of Alpha-2C adrenergic receptor (Homo sapiens) (P18825 whole entry, looked up): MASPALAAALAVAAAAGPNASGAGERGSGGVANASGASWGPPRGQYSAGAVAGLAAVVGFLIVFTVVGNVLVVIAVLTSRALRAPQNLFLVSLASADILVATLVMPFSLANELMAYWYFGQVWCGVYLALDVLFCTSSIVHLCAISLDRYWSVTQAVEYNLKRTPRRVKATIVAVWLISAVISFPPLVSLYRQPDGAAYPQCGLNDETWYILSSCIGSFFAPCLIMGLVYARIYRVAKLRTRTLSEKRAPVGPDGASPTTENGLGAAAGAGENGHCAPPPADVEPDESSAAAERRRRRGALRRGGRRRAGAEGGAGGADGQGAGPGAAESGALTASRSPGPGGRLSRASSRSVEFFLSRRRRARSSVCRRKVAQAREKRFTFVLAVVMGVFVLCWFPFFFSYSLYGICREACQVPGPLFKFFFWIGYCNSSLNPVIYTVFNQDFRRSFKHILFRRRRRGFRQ
Sequence of Dual specificity protein phosphatase 6 (Homo sapiens) (Q16828 whole entry, looked up): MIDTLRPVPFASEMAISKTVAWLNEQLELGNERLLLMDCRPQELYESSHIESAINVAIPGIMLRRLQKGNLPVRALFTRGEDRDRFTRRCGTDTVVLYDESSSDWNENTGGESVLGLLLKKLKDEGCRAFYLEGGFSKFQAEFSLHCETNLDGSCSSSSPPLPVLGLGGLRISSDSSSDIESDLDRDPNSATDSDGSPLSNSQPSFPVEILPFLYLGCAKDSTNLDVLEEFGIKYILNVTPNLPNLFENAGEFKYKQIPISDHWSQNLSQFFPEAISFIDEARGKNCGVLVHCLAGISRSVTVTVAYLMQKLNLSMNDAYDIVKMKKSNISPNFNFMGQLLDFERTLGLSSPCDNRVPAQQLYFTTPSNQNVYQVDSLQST

Compound | cell count [1] | inhibition [1] | inhibition [2] | nuclei count [2] [%] | z-score [3, 10] | z-score [3, 11] | z-score [3, 12] | inhibition [4] | fluorescence slope [5] | NADPH fluorescence slope [6] | slope [7] | outcome [8] | inhibition [9]
O=c1c2c3c(sc2n2cnnc2n1Cc1ccccc1)CN(Cc1ccccc1)CC3 | 620 | -1.6% (inactive) | 66.2% (inactive) | 104 | 0.015 | 0.568 | 0.295 | 6.04% (inactive) | -0.427 (inactive) | -1.4e-05 (inactive) | 0.0049 (inactive) | inactive | 22.4% (inactive)
CCCCn1c(C)cc2cc(O)ccc21 | 320 | -9.2% (inactive) | -73.6% (inactive) | 154 | -1.22 | 2.41 | 1.37 | -8.76% (inactive) | -0.432 (inactive) | -0.000136 (inactive) | 0.00664 (inactive) | inactive | -7.64% (inactive)
Cc1cccc(C)c1NC(=O)CSCC(=O)c1ccc(O)c(O)c1 | 364 | -4.2% (inactive) | -100% (inactive) | 158 | 0.118 | 0.467 | 0.0935 | 24.7% (inactive) | -0.4 (inactive) | -6.4e-05 (inactive) | 0.00773 (inactive) | inactive | -8.43% (inactive)
CC(C)OC(=O)c1sc2nc3c(cc2c1N)C(=O)CCC3 | 334 | -8% (inactive) | -109% (inactive) | 159 | 1.59 | -1.25 | -0.674 | 9.42% (inactive) | -0.403 (inactive) | -9.2e-05 (inactive) | 0.0073 (inactive) | inactive | -4.23% (inactive)
CC1(C)CC(N(Cc2ccco2)C(=O)Cc2ccccc2)CCO1 (stereo unspecified) | 535 | 12.5% (inactive) | -104% (inactive) | 145 | -0.358 | 2.8 | -0.796 | 3.5% (inactive) | -0.485 (inactive) | -3.2e-05 (inactive) | 0.00539 (inactive) | inactive | 6.62% (inactive)
C[C@@H]1C[C@H](Nc2ccccc2)c2ccccc2N1C(=O)c1cccnc1 | 539 | -1.7% (inactive) | 3.9% (inactive) | 159 | 2.9 | -1.02 | 0.461 | 25.7% (inactive) | -0.265 (inactive) | 6.9e-06 (inactive) | 0.00503 (inactive) | inactive | 0.503% (inactive)
c1ccc(C2Nc3ccccc3-c3nc4ccccc4n32)nc1 (stereo unspecified) | 467 | 5.5% (inactive) | -27.5% (inactive) | 101 | -0.673 | 0.738 | -0.0231 | 12.3% (inactive) | -0.495 (inactive) | -1.1e-05 (inactive) | 0.00682 (inactive) | inactive | -35.3% (inactive)
CSc1nnc2n(C3CCCCC3)c(=O)c3c4c(sc3n12)CCCC4 | 609 | -10.6% (inactive) | -12.8% (inactive) | 111 | -0.921 | -0.992 | -0.882 | -2.07% (inactive) | -0.502 (inactive) | -0.000304 (inactive) | 0.0054 (inactive) | inactive | -18.3% (inactive)
Cc1oc2cc(O)cc(C)c2c(=O)c1-c1cnn(-c2ccccc2)c1 | 578 | -1.3% (inactive) | -189% (inactive) | 149 | 0.4 | 1.63 | 0.0441 | 15.9% (inactive) | -0.509 (inactive) | -5.7e-05 (inactive) | 0.00468 (inactive) | inactive | 20.5% (inactive)
COCCOC(=O)C1=C(C)OC(N)=C(C#N)C1c1ccco1 (stereo unspecified) | 364 | -7.8% (inactive) | -269% (inactive) | 165 | -0.623 | -0.763 | 1.29 | -13.5% (inactive) | -0.406 (inactive) | -4.7e-05 (inactive) | 0.00481 (inactive) | inactive | 20.2% (inactive)
N#CC1(P(=O)(c2ccccc2)c2ccccc2)CC1 | 481 | -10.9% (inactive) | -110% (inactive) | 143 | -0.778 | -0.637 | -0.322 | 11.3% (inactive) | -0.546 (inactive) | -5.6e-05 (inactive) | 0.00538 (inactive) | inactive | 5.77% (inactive)
CNC(=O)C1CC(=O)N(Cc2ccccc2)C(=Nc2ccc(OC)cc2)S1 (stereo unspecified) | 491 | -5.2% (inactive) | -228% (inactive) | 127 | -1.18 | -0.897 | 1.34 | -14% (inactive) | -0.496 (inactive) | -4.1e-05 (inactive) | 0.00456 (inactive) | inactive | 1.87% (inactive)
CCOC(=O)c1ccc(N=CC2=C(O)CC(c3ccco3)CC2=O)cc1 (stereo unspecified) | 411 | -17.7% (inactive) | -249% (inactive) | 188 | 1.91 | -1.05 | 0.242 | 16% (inactive) | -0.351 (inactive) | -1.6e-05 (inactive) | 0.00521 (inactive) | inactive | 1.78% (inactive)
CCCc1cc(C(=O)Cc2ccc(F)cc2)c(O)cc1O | 563 | -8.9% (inactive) | -180% (inactive) | 128 | 0.0278 | -0.762 | -1.21 | 19.8% (inactive) | -0.507 (inactive) | -3.4e-06 (inactive) | 0.00499 (inactive) | inactive | 74.4% (active)
COc1ccccc1-c1nn2c(-c3ccc(C(C)(C)C)cc3)nnc2s1 | 509 | -5.2% (inactive) | -76.5% (inactive) | 110 | -0.995 | -1.37 | -0.665 | -7.86% (inactive) | -0.42 (inactive) | -3.3e-05 (inactive) | 0.0128 (inactive) | inactive | 19.8% (inactive)
COc1cc(-c2nn3c(-c4ccco4)nnc3s2)cc(OC)c1OC | 483 | -2.2% (inactive) | -67.5% (inactive) | 99.3 | -0.638 | -0.467 | 0.841 | -2.47% (inactive) | -0.471 (inactive) | 3.2e-05 (inactive) | 0.0061 (inactive) | inactive | 4.86% (inactive)
CCOC(=O)NC(O)C(=O)c1cccs1 (stereo unspecified) | 507 | -20.3% (inactive) | -205% (inactive) | 153 | 1.4 | -0.239 | -0.163 | 22.3% (inactive) | -0.5 (inactive) | -0.000158 (inactive) | 0.00426 (inactive) | inactive | 16.4% (inactive)
CCOP(=O)(c1ccccc1)c1nc(-c2ccc(F)cc2)oc1N1CCCCC1 (stereo unspecified) | 658 | 1.8% (inactive) | -100% (inactive) | 136 | 0.739 | -0.227 | 1.53 | 4.25% (inactive) | -0.529 (inactive) | -0.000105 (inactive) | 0.00389 (inactive) | inactive | 2.55% (inactive)
O=C(c1ccc(=O)oc1)N1CCOCC1 | 357 | -5.3% (inactive) | -8.3% (inactive) | 167 | 1.26 | -0.649 | 0.718 | -6.59% (inactive) | -0.46 (inactive) | -0.000126 (inactive) | 0.0053 (inactive) | inactive | 25% (inactive)
CN1CCc2c(sc3ncn4nc(-c5ccccc5O)nc4c23)C1 | 519 | -12.5% (inactive) | -51.6% (inactive) | 125 | 0.947 | -1.25 | 0.576 | 9.39% (inactive) | -0.472 (inactive) | -0.000226 (inactive) | 0.00542 (inactive) | inactive | 87% (active)
COC(=O)CN1C2(C#N)CCCCC2CC2CCCCC21C#N (stereo unspecified) | 420 | -8.8% (inactive) | -128% (inactive) | 153 | -0.336 | -0.947 | -0.0966 | 3.66% (inactive) | -0.504 (inactive) | -9.5e-05 (inactive) | 0.00451 (inactive) | inactive | 45.5% (inactive)
O=S(=O)(c1ccccc1)N1CCC(N2CCN(c3ccccc3)CC2)CC1 | 454 | -26.3% (inactive) | -98.2% (inactive) | 140 | -1.37 | -0.201 | -1.07 | -3.95% (inactive) | -0.326 (inactive) | 1.7e-05 (inactive) | 0.006 (inactive) | inactive | 1.95% (inactive)
Cc1c(N2C(=O)SC(CC(=O)O)C2=O)c(=O)n(-c2ccccc2)n1C (stereo unspecified) | 500 | 1.9% (inactive) | -80.6% (inactive) | 128 | -1.16 | -0.83 | -0.709 | -10.5% (inactive) | -0.518 (inactive) | -3.7e-05 (inactive) | 0.00585 (inactive) | inactive | -1.65% (inactive)
COC(=O)c1ccc(C(=O)OC)c(NC(=O)c2cc3ccccc3o2)c1 | 641 | -12.1% (inactive) | 15.1% (inactive) | 175 | 2.88 | -0.375 | -1.4 | 6.51% (inactive) | -0.377 (inactive) | -5.2e-05 (inactive) | 0.00547 (inactive) | inactive | -2.3% (inactive)
COc1cc(NC2=CC(=O)CC(C)(C)C2)cc(OC)c1OC | 584 | -15% (inactive) | -72.4% (inactive) | 141 | -0.351 | -0.143 | 0.715 | -1.98% (inactive) | -0.488 (inactive) | -3.8e-05 (inactive) | 0.00597 (inactive) | inactive | -4.05% (inactive)
CC(=O)N[C@H]1C[C@@H]1c1ccccc1 | 404 | -8.9% (inactive) | 0.6% (inactive) | 103 | 0.812 | -0.111 | -1.93 | 6.04% (inactive) | -0.4 (inactive) | 3.1e-05 (inactive) | 0.00883 (inactive) | inactive | -14.5% (inactive)
Cc1ccc(C#N)c(SCc2cc3c(cc2Cl)OCO3)n1 | 538 | -31.1% (inactive) | -76.1% (inactive) | 159 | -0.24 | -0.891 | -0.243 | -2.47% (inactive) | -0.515 (inactive) | -6.3e-05 (inactive) | 0.00686 (inactive) | inactive | 28.8% (inactive)
